OX1R antag-1 = antagonists of human orexin 1 receptor (OX1R). inhibition, % at 6.6 µM. OX1R-expressing cells, FRET antagonist read-out. hit rate 1.8% among 330,000; in the data active means inhibition mostly above about 38%, no sharp cut-off; inactive means mostly below about 40%;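 further: 0% = agonist challenge alone and 100% = reference antagonist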
TAAR1 agonist = human TAAR1 agonists, primary screen, Fluo-8 calcium fluorescence, CHO RD-HGA16 cells | Trace amine-associated receptor 1 (Homo sapiens), Q96RJ0 | vehicle wells 0%, saturating PEA agonist 100% | activation, % at 3 µM | hit rate 0.99% among 360,000 | AID 624467, 2012;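 active means activation above the mean activation of all test compounds in the run plus 3 SD, cut at about 38% in these data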
Target sequence (Q96RJ0 whole entry, looked up): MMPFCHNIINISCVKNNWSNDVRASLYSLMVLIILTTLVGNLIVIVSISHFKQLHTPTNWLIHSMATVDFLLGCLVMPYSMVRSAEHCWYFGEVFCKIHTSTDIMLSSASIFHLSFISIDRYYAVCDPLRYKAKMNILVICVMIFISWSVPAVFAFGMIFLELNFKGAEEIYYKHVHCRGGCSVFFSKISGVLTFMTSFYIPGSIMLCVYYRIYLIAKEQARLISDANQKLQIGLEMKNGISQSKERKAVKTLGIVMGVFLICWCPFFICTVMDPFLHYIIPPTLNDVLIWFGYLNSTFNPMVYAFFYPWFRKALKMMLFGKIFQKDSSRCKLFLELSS
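System: CHO-derived RD-HGA16 cells with stable Gα16 and human TAAR1 / Times: 17-24 h plating, Fluo-8 75 min 37 °C, 30 min RT / Technique: calcium-sensitive Fluo-8 signal, excitation 470-495, emission 515-575 nm / Measure: % activation relative to PEA EC100 response / Benchmarks: DMSO and PEA EC100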
GPR7 antagonist = GPR7 receptor antagonists, primary screen, cell-based, fluorescence, single concentration | Neuropeptides B/W receptor type 1 (Homo sapiens), P48145 | GPR7-expressing cells, fluorescence antagonist assay | inhibition, % at 4.4 µM | hit rate 1.1% among 290,000; in the data active means inhibition above about 16%, passing the limit was not always enough;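 further: cells stimulated with the agonist NPW; 0% = agonist with vehicle and 100% = vehicle without agonist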
Target sequence (P48145 whole entry, looked up): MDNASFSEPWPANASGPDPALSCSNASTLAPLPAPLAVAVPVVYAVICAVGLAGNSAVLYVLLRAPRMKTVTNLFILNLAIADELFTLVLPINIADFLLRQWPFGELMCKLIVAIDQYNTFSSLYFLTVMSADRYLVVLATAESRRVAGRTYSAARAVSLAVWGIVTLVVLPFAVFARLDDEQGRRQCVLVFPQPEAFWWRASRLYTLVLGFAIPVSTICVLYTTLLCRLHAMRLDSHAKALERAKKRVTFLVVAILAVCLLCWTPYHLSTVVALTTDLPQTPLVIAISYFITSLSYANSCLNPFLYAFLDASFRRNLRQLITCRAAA
TAAR1 antagonist = human TAAR1 antagonists, primary screen, Fluo-8 calcium fluorescence, CHO RD-HGA16 cells; hit rate 1.5% among 360,000; Trace amine-associated receptor 1 (Homo sapiens), Q96RJ0; antagonist; AID 624466, 2012; inhibition, % at 3 µM;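 active means inhibition above a per-plate cutoff, the mean inhibition of test compounds on that plate plus 3 SD, cut at about 49% in these data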;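 further: 0% = DMSO plus EC80 beta-PEA response and 100% = DMSO alone without agonist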
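Test system – hTAAR1-expressing CHO RD-HGA16 cells, Gα16-coupled · Also added – β-PEA at EC80 concentration, post-compound challenge · Compound – 3 µM, single point · Incubation – dye loading 75 min at 37 °C, then 30 min room temperature · Measured by – Fluo-8 intracellular calcium dye fluorescence, real-time kinetic reads · Benchmarks – vehicle and agonist controls · Replicates – singlicate, one well per test compound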
CHO parental Ca = ATP-evoked calcium signal inhibitors, parental CHO, primary screen, counter-screen for OX1R antagonist project, cell-based, fluorescence, Fluo-8 calcium dye; hit rate 0.63% among 330,000; parental CHO-K1, ATP-induced calcium, Fluo-8 fluorescence; AID 463079, 2010; inhibition, % at 5.6 µM;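 active means inhibition above that plate's mean sample inhibition plus 3 SD, cut at about 26% in these data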;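 further: 0% = ATP-challenged DMSO wells and 100% = DMSO wells without ATP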
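Measured by: calcium-sensitive Fluo-8 fluorescence / Test system: CHO parental line / Controls: ATP-challenged DMSO wells low, unchallenged DMSO wells high / Measure: % inhibition / Compound: single nominal dose of 5.6 µM per compound / Replicates: single well per compound, no replicates / Reagent: ATP as calcium-mobilizing challenge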
OX1R antag-2 = OX1R (HCRTR1) antagonists, primary screen, fluorescence, CHO/OX1R cells, Fluo-8 calcium, orexin A; AID 434989, 2010; inhibition, % at 5 µM; hit rate 0.43% among 330,000; Fluo-8 calcium fluorescence;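 active means inhibition above its plate's threshold, mean inhibition of all tested compounds on the plate plus 3 SD, cut at about 37% in these data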;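 further: 0% = orexin A challenge wells and 100% = SB-334867-A antagonist wells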
OX1R Fluo8 conf = OX1R (HCRTR1) antagonists, confirmation, fluorescence, CHO/OX1R cells, Fluo-8 calcium, orexin A. hit rate 38% among 1,100. shares compounds with OX1R antag-2. orexin A calcium Fluo-8 fluorescence. inhibition, % at 5 µM; in the data active means inhibition above about 29%;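 further: 0% = agonist challenge alone and 100% = reference antagonist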
CHO Ca triplic = ATP-evoked calcium inhibition in parental CHO, counter-screen for OX1R antagonist project, cell-based, fluorescence, CHO-K1, triplicate; shares compounds with OX1R antag-2; ATP-induced calcium, Fluo-8 fluorescence; inhibition, % at 5.6 µM; hit rate 9.3% among 1,100; AID 492965, 2010;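 active means inhibition above a per-plate limit, the mean inhibition of that plate's test compounds plus 3 SD, cut at about 25% in these data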;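 further: 0% = ATP challenge with DMSO and 100% = DMSO without ATP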
OX1R HTRF confirm = OX1R (HCRTR1) antagonists, confirmation, cell-based, HTRF | shares compounds with OX1R antag-1 | OX1R-expressing cells, HTRF antagonist assay | inhibition, % at 6.6 µM | hit rate 49% among 1,800 | AID 492964, 2010; in the data active means inhibition above about 55%;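 further: CHO cells expressing OX1R stimulated with orexin A at about EC80; 0% = agonist challenge alone and 100% = reference antagonist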
CHO-K1 HTRF = signal inhibition in parental CHO-K1 cells, counter-screen for OX1R antagonist project, cell-based, HTRF; shares compounds with OX1R antag-1; HTRF counterscreen; inhibition, % at 6.6 µM; hit rate 48% among 1,800; in the data active means inhibition above about 17%;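 further: 0% = agonist challenge with vehicle and 100% = vehicle alone without agonist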
Starred values were filed as active, the others as inactive; · = no result given. Sampled rows, rich in hits. Any-hit rate of the full collection: about 4.5%.

SMILES	OX1R antag-1	TAAR1 agonist	GPR7 antagonist	TAAR1 antagonist	CHO parental Ca	OX1R antag-2	OX1R Fluo8 conf	CHO Ca triplic	OX1R HTRF confirm	CHO-K1 HTRF
Cc1ccc(/C=C2/Sc3ccccc3N(CC(=O)NCC3CCCO3)C2=O)cc1 (configuration not stated)	77*	·	-11	·	-16	55*	59*	-3	88*	7
COc1ccc(C)cc1NC(=O)C1CCCN(S(=O)(=O)c2cccc3cccnc23)C1 (configuration not stated)	79*	·	-9	·	-10	32	25	-12	80*	3
Cc1c(C(=O)OCC(=O)NCCN2C(=O)CSC2=O)oc2c1ccc1ccccc12	77*	4	0	13	-5	22	33*	-8	88*	11
Cc1ccc(C(=O)Nc2nnc(S(=O)(=O)Nc3ccccc3C)s2)cc1C	23	0	1	-22	-4	-8	·	·	·	·
CCN(CC)S(=O)(=O)c1ccc(N2CC(C(=O)Nc3cccc(C(=O)NC4CC4)c3)CC2=O)cc1 (configuration not stated)	·	17	·	-17	·	·	·	·	·	·
CNC(=O)C1CN(C(=O)c2cccc(S(=O)(=O)N3c4ccccc4CC3C)c2)c2ccccc2O1 (configuration not stated)	40*	1	·	3	-13	36	20	-8	59*	-5
Cc1ccc(Cl)cc1NC(=O)Cn1nc(-c2cccs2)ccc1=O	98*	4	10	7	6	58*	24	-7	61*	4
Cc1ccc(S(=O)(=O)N2[C@@H](CCO)OC[C@H]2C(C)C)cc1	·	1	·	-2	·	·	·	·	·	·
CCOC(=O)c1ccc(N=C2SC(C(=O)Nc3ccc(C(=O)O)cc3)CC(=O)N2Cc2cccs2)cc1 (configuration not stated)	27	1	-2	15	25	35	18	7	·	·
COC(=O)c1ccccc1NC(=O)c1sc(=S)n(C)c1N	93*	6	-2	6	18	78*	97*	-11	94*	1
COc1cccc(NC(=O)[C@@H]2CCCN2S(=O)(=O)c2cccc3cccnc23)c1	84*	5	·	5	-15	47*	50*	6	84*	1
COc1ccc(OC)c(/C=C/C(=O)OCC(=O)N2CCN(S(=O)(=O)c3ccc(C)cc3C)CC2)c1	·	4	·	2	·	·	·	·	·	·
Cc1ccc(Cn2c(=N)c(C(=O)NC3CCCC3)cc3c(=O)n4ccccc4nc32)cc1	13	·	0	·	-1	-8	·	·	·	·
COc1ccc(CCNc2cc(C)[nH]c(=O)c2)cc1OC	45*	1	-9	-22	-3	31	5	4	18	5
COC(=O)C1C2CC(C(Br)C2Br)C1C(=O)O (configuration not stated)	·	0	·	4	·	·	·	·	·	·
NC(=S)N/N=C/c1ccccc1OCc1cccc(Cl)c1	81*	·	-11	·	-5	54*	35*	2	81*	14
CCOc1ccccc1NC(=O)c1ccccc1-c1nc(-c2ccccc2OC)no1	87*	11	8	66*	9	45*	11	-12	55	6
Nc1[nH]c(C(=O)c2ccccc2)c(-c2cccnc2)c1C(=O)c1ccccc1	·	5	·	-2	·	·	·	·	·	·
CCCCNC(=O)C1(C)CCC(=O)N1CCCn1ccnc1 (configuration not stated)	·	1	·	-10	·	·	·	·	·	·
CCC(=O)N1CCC1(C)C(=O)Nc1ncc(C)s1 (configuration not stated)	·	1	·	-8	·	·	·	·	·	·
CCc1ccc(/C=C2/Sc3ccccc3N(CC(=O)NCC3CCCO3)C2=O)cc1 (configuration not stated)	95*	0	8	42	13	84*	45*	-14	87*	5
Cc1[nH]c2ccccc2c1C(=O)C(C)OC(=O)c1ccccc1NCCO (configuration not stated)	27	11	·	6	-9	-5	·	·	·	·
COc1cc(NC(=O)CSCc2cnn(-c3ccccc3)c2-n2cccc2)cc(OC)c1	78*	7	-19	32	-25	50*	28	-17	89*	8
CCn1c(SCC(=O)Nc2sc3c(c2C#N)CCCC3)nnc1-c1ccco1	94*	10	-9	-17	-22	31	21	-15	78*	-1
Cc1ccc2cc3cc(C(=O)NCCCN4CCCC4=O)oc3nc2c1	22	-1	-1	-13	-8	-15	·	·	·	·
SMILES	OX1R antag-1	TAAR1 agonist	GPR7 antagonist	TAAR1 antagonist	CHO parental Ca	OX1R antag-2	OX1R Fluo8 conf	CHO Ca triplic	OX1R HTRF confirm	CHO-K1 HTRF
O=S(=O)(NCc1ccc(Cl)c(Cl)c1)c1cc(Cl)ccc1N1CC[C@@H](O)C1	·	4	·	22	·	·	·	·	·	·
COc1ccc(NC(=O)c2cc3c([nH]c4ccccc43)c(C)n2)cc1	96*	1	-5	-7	3	26	7	-1	24	11
COC1=CC(=O)OC(c2cccc([N+](=O)[O-])c2)C1 (configuration not stated)	·	0	·	-4	·	·	·	·	·	·
C[C@]12c3[nH]c4cc(-c5ccco5)ccc4c3CCN1C(=O)[C@@H](CC(=O)NCc1cccc(C(F)(F)F)c1)C[C@@H]2C(=O)N1CCCCC1	1	1	·	-7	-15	-14	·	·	·	·
O=C(N[C@H](Cc1ccccc1)C(=O)N1CCN(CC(=O)N2CCCC2)CC1)[C@H]1O[C@@H](n2ccc(=O)[nH]c2=O)[C@H](O)[C@@H]1O	·	2	·	-4	·	·	·	·	·	·
Cc1cc(C)cc(CSCC(=O)N/N=C/c2ccc(OCC(=O)NCc3ccco3)cc2)c1	58*	·	2	·	-20	50*	32*	-2	54	7
C[C@@H]1CCCCO[C@@H](CN(C)Cc2ccc(C(=O)O)cc2)[C@@H](C)CN([C@H](C)CO)C(=O)c2cc(NS(C)(=O)=O)ccc2O1	·	2	·	-6	·	·	·	·	·	·
